# Screening data deposited in PubChem BioAssay by Johns Hopkins Ion Channel Center.
# MrgX1 allo act: positive allosteric modulators of MrgX1, primary screen, HEK293 cells, Fluo-4 calcium flux | Mas-related G-protein coupled receptor member X1 (Homo sapiens), Q96LB2 | FDSS; hits give high values | B-score at 10 µM | 310,000 compounds, 0.63% hits | AID 588675, 2011;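 active = plate-corrected calcium response at least 3 library SD above typical, normal starting fluorescence, not activating the receptor alone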;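 also: compound read alongside a low EC10 to EC30 dose of BAM8-22 agonist; peak minus trough fluorescence over baseline measured at the second addition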
# Target sequence (Q96LB2 whole entry, looked up): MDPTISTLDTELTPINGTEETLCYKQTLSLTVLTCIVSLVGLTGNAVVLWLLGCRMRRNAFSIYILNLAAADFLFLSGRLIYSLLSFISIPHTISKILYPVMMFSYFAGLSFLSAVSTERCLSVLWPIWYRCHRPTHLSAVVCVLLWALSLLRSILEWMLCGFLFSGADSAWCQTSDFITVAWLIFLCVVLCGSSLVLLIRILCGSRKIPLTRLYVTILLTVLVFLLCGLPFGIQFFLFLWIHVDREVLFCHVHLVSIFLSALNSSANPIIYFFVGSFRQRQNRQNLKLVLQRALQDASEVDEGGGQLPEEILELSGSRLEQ
# MrgX1 antag: antagonists of human MrgX1 receptor, primary screen, HEK293 cells, Fluo-4 calcium flux; AID 588676, 2011; B-score at 10 µM; BAM8-22 antagonism; hits give low values; 310,000 compounds, 1.3% hits;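 active = calcium-response B-score plate-corrected more than 3 library SD below zero, starting fluorescence within 5 deviations, no agonist response on first addition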;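 also: peak minus trough fluorescence over baseline after final BAM8-22 challenge near maximal dose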
# RGS4 inh: RGS4 inhibitors, primary screen, cell-based, HEK293 M3R inducible RGS4, calcium flux; Fluo-4 calcium flux; hits give high values; triggered by carbachol at its EC20; B-score at 10 µM; 310,000 compounds, 0.45% hits; AID 463165, 2010;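 active = B-score, a plate-corrected calcium signal, over three deviations above library mean, with baseline fluorescence within five deviations of library mean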;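 also: RGS4 expression induced by doxycycline in cells with stable M3 receptor; B-score is computed from the integrated fluorescence ratio over baseline after carbachol; higher B-score means a larger calcium signal and so more RGS4 inhibition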
# Target sequence (P49798 whole entry, looked up): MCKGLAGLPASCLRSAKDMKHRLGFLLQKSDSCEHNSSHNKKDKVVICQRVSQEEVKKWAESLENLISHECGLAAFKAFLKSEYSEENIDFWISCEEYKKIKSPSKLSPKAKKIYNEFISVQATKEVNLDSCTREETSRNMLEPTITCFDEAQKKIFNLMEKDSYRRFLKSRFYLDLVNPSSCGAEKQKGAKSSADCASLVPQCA
# RGS4 act: RGS4 potentiators or activators, primary screen, cell-based, HEK293 M3R inducible RGS4, calcium flux. 310,000 compounds, 0.92% hits. carbachol calcium flux Fluo4; hits give low values. B-score at 10 µM;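 active = B-score of the integrated calcium signal more than 4 SD below the library mean, with starting fluorescence not abnormally high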;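 also: negative B-score means reduced calcium response which marks RGS4 activation or potentiation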
#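 test system = HEK293 cells with stable M3R and inducible RGS4 | schedule = recording 10 s baseline at 1 Hz, 100 s post-agonist | technique = Fluo4-AM (2 µM) calcium-flux fluorescence, kinetic read | measure = Agonist-evoked peak-minus-minimum fluorescence over baseline, integrated ratio, B score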
# MrgX1 ag: agonists of human MrgX1 receptor, primary screen, HEK293 cells, Fluo-4 calcium flux; 310,000 compounds, 0.44% hits; B-score at 10 µM; Fluo-4 calcium fluorescence, agonist mode; hits give high values; AID 588627, 2011;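 active = calcium response B-score plate-corrected fluorescence ratio at least 3 library SD, with starting fluorescence B-score inside 5 SD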
#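 Test system: HEK293 cells stably expressing human MrgX1 receptor; amount: 15,000 cells per well; doses: compound delivered in addition one of three; times: overnight plating before 1 h dye loading; detection: Fluo-4 NW calcium-flux fluorescence, kinetic read; read-out basis: B-scored fluorescence response ratio; controls: positive and negative controls per plate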
# MrgX1 antag conf: MrgX1 receptor antagonists, duplicate retest, confirmation, HEK293 cells, Fluo-4 calcium flux | shares compounds with MrgX1 antag | AID 602420, 2012 | remaining BAM8-22 calcium response % of control (hits give low values), % at 10 µM | BAM8-22 calcium flux; hits give low values | 2,300 compounds, 19% hits;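 active = remaining agonist calcium response no higher than 100% minus 3 SD of agonist-only control wells, with starting fluorescence near control levels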;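 also: agonist BAM8-22 given at a near maximal EC90 to ECmax level; peak minus minimum fluorescence divided by baseline after agonist addition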
# HEK293 Ca flux: nonspecific calcium signal in parental HEK293, confirmation, counter-screen for MrgX1 antagonist project, parental HEK293 cells, Fluo-4 calcium flux; shares compounds with MrgX1 antag; Fluo-4 calcium fluorescence, FDSS; fluorescence ratio F(max-min)/F0 at 10 µM; 4,000 compounds, 2% hits; AID 624111, 2012;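 active = duplicate-averaged calcium fluorescence ratio at least three times the standard deviation of buffer wells, a nonspecific response in parental cells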
# HEK293 Ca counter: calcium response in parental HEK293 cells, primary screen, counter-screen for MrgX1 allosteric activator project, cell-based, Fluo-4 calcium flux, duplicate | shares compounds with MrgX1 antag | Fluo-4 fluorescence ratio; hits give high values | fluorescence ratio F(max-min)/F0 at 10 µM | 4,000 compounds, 0.4% hits;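 active = calcium fluorescence ratio, averaged over duplicates, at least 3 SD of the buffer-well ratio, meaning a nonspecific response in receptor-free cells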;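 also: untransfected parental HEK293 lacking MrgX1 used as counterscreen for MrgX1 allosteric activators; fluorescence change taken during the second addition on a kinetic imager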
# HEK293 Ca cntr2: calcium response in parental HEK293 cells, primary screen, counter-screen for MrgX1 agonist project, cell-based, Fluo-4 calcium flux, duplicate, agonist mode; shares compounds with MrgX1 antag; Fluo-4 calcium fluorescence (FDSS); hits give high values; fluorescence ratio F(max-min)/F0 at 10 µM; 4,000 compounds, 8.7% hits;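 active = calcium fluorescence ratio at least three times the spread of buffer wells, meaning a non-specific response in parental cells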
# The depositor's hits bear a star; i = inactive; · = no result shown. Compounds with a hit are over-represented: about 3.5% of the library has one in this group of screens.
SMILES,MrgX1 allo act,MrgX1 antag,RGS4 inh,RGS4 act,MrgX1 ag,MrgX1 antag conf,HEK293 Ca flux,HEK293 Ca counter,HEK293 Ca cntr2
CC(OC(=O)c1ccc(S(=O)(=O)NCc2ccco2)cc1)C(=O)Nc1ccc(Cl)cn1 (stereo not drawn),i,-6.54*,i,i,i,i,i,i,i
OCC[C@@H]1C[C@@H](O)[C@H](O)[C@@]2(CCc3ccccc3CO2)O1,i,-5.01*,i,i,i,i,i,i,i
CN(C)S(=O)(=O)c1cccc(NC(=O)CN2C(=O)C3C4C=CC(C4)C3C2=O)c1 (stereo not drawn),i,-6.77*,i,i,i,i,i,i,i
COc1ccccc1NS(=O)(=O)c1cc(NC(=O)c2ccc(Cl)nc2)ccc1Cl,i,-14*,i,i,i,54.2%*,i,i,i
COc1ccccc1NC(=O)CCC(=O)OCc1ccc(Cl)cc1,i,-4.8*,i,i,i,i,i,i,i
CCNC(=O)COC(=O)/C=C/c1ccccc1[N+](=O)[O-],i,i,i,i,i,·,·,·,·
O=C1CCCC(O)=C1N=Nc1ccc(C(=O)O)cc1,i,i,i,i,i,·,·,·,·
Nc1cc(-c2ccccc2)nn1Cc1ccccc1,i,i,i,i,i,·,·,·,·
O=C(NCCC1CCCCN1S(=O)(=O)c1ccc(F)cc1)C(=O)NCC1CCCO1 (stereo not drawn),i,-5.99*,i,i,i,i,i,i,i
CC(=O)Nc1ccc(NC(=O)COC(=O)Cc2c[nH]c3ccccc23)cc1,i,-5.96*,i,i,i,i,i,i,i
O=C(Nc1ccc(NC(=O)c2ccccc2)nc1)c1ccncc1,i,-6.79*,i,i,i,i,i,i,i
Cc1ccc(C2(c3noc(CN4CCC(c5ccncc5)CC4)n3)CCCC2)cc1,i,i,i,i,i,·,·,·,·
O=C(CNc1cccc(S(=O)(=O)N2CCOCC2)c1)Nc1ccccc1F,i,-5.11*,i,i,i,i,i,i,i
Fc1ccccc1NC(=S)Nc1ccc(Br)cc1,i,-6.07*,i,i,i,71.0%*,i,i,i
CCCC1=C(C(=O)OCC)C(c2ccncc2)n2ncnc2N1 (stereo not drawn),i,-6.12*,i,i,i,i,i,i,i
Cc1cc(C)cc(-c2nnc(SCC(=O)N3CCN(C(=O)c4ccco4)CC3)o2)c1,i,-6.31*,i,i,i,i,i,i,i
Cc1[nH]c2ccccc2c1C(=O)CN1CCC(C(N)=O)(N2CCCCC2)CC1,i,-5.83*,i,i,i,i,i,i,i
CCC(C(=O)NCc1ccco1)N(C(=O)CNS(=O)(=O)c1ccccc1)C1CCCCC1 (stereo not drawn),i,i,i,i,i,·,·,·,·
CCC1(C)Cc2ccccc2-c2nc(NN)[nH]c(=O)c21 (stereo not drawn),i,i,i,i,i,·,·,·,·
CC(c1ccccc1)C(NC(=O)OCC1c2ccccc2-c2ccccc21)C(=O)O (stereo not drawn),i,i,i,i,i,·,·,·,·
CCN(CC)S(=O)(=O)c1ccc(NC(=O)Nc2cccc(C(F)(F)F)c2)cc1,i,-5.82*,i,i,i,64.4%*,i,i,i
COc1ccc(CCNS(=O)(=O)CCNC(=O)c2ccc(OC)cc2)cc1,i,i,i,i,i,·,·,·,·
CCOc1nc2cnccc2n(CC(=O)Nc2ccc(C)c(C)c2)c1=O,i,i,i,i,i,·,·,·,·
COCCn1nnnc1C(c1ccc(OC)cc1)N1CCN(c2ccccc2F)CC1 (stereo not drawn),i,-5.71*,i,i,i,i,i,i,i
COc1ccccc1/C=C/C1C(C(=O)OCC(C)C)=C(C)N=C2SCCC(=O)N21 (stereo not drawn),i,i,i,i,i,·,·,·,·
SMILES,MrgX1 allo act,MrgX1 antag,RGS4 inh,RGS4 act,MrgX1 ag,MrgX1 antag conf,HEK293 Ca flux,HEK293 Ca counter,HEK293 Ca cntr2
Cc1ccc(-c2nc3cc(N)ccc3o2)cc1,i,i,i,i,i,·,·,·,·
Cc1cccnc1NC(=O)c1ccc(C(=O)c2ccccc2)cc1,i,i,i,i,i,·,·,·,·
CC1CN(C(=O)c2cccc(Oc3ccccc3)c2)CC(C)O1 (stereo not drawn),i,-4.67*,i,i,i,i,i,i,i
CC(=O)Nc1ccc2nc(NC(=O)CN3CCOCC3)sc2c1,i,i,i,i,i,·,·,·,·
O=C(O)CCC(=O)NCc1ccc(F)cc1,i,-6.29*,i,i,i,i,i,i,i
O=C(O)Cn1cc(C(=O)c2ccco2)c2ccccc21,i,-7.94*,i,i,i,i,i,i,i
CCOC(=O)Cc1csc(SC(C)C(=O)NC2CCCCC2C)n1 (stereo not drawn),i,-5.33*,i,i,i,85.2%*,i,i,i
COCc1cc(CN2CCCC(C(=O)Nc3ccc(-c4ccco4)cc3)C2)ccc1OC (stereo not drawn),i,i,i,i,i,·,·,·,·
Cc1cc2c3c(c1)C(C)CC(C)(C)N3C(=O)C2=O (stereo not drawn),i,i,i,i,i,·,·,·,·
CCOc1ccc(NCc2cccn2-c2nnc(N3CCC(C(=O)NCCCN4CCCCC4C)CC3)s2)cc1 (stereo not drawn),i,i,i,i,i,·,·,·,·
COc1ccc(OCC(=O)N2CCc3c([nH]c4ccccc34)C2c2ccccn2)cc1 (stereo not drawn),i,-6.4*,i,i,i,i,i,i,i
